Measured values from ChEMBL document CHEMBL4138183, “Diselaginellin B, an Unusual Dimeric Molecule from Selaginella pulvinata, Inhibited Metastasis and Induced Apoptosis of SMMC-7721 Human Hepatocellular Carcinoma Cells” (J Nat Prod, 2017).
Activity calls are given as the source filed them. No cut-off for these calls is given here.

Tests used:
SMMC-7721 [1] = assay: Induction of apoptosis in human SMMC7721 cells assessed as late apoptotic cells at 2.5 uM after 48 hrs by Annexin-V-FITC/propidium iodide staining based flow cytometric method (reference value: 1.17%); assay type: functional
SMMC-7721 [2] = assay: Induction of apoptosis in human SMMC7721 cells assessed as live cells at 5 uM after 48 hrs by Annexin-V-FITC/propidium iodide staining based flow cytometric method (reference value: 95.75%); assay type: functional
SMMC-7721 [3] = assay: Antimetastatic activity against human SMMC7721 cells assessed as reduction in cell migration at 0.5 to 2 uM after 48 hrs by crystal violet staining based fluorescence microscopic analysis; assay type: functional
Method in brief: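 Migration through uncoated Transwell filter (8 μm pore): 2 × 10^4 cells in serum-free RPMI on upper side, treated 0.5, 1 or 2 μM for 48 h; lower chamber 10% FBS medium. Upper-surface cells removed by swab; underside cells crystal violet stained and scored in five random fields under fluorescence microscope. Paclitaxel 100 nM positive control; n = 3.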

SMMC-7721 [4] = assay: Down regulation of COX1 mRNA expression in human SMMC7721 cells at 8 uM by RT-qPCR analysis; assay type: functional, cell-based
Method in brief: (§1)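 Cells exposed to 8 μM; target mRNA quantified by RT-qPCR normalized to actin; means ± SD, n = 3.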

SMMC-7721 [5] = assay: Cell cycle arrest in human SMMC7721 cells assessed as increase in G1 population at 2.5 to 5 uM after 48 hrs by propidium iodide staining based flow cytometric method; assay type: functional
Method in brief: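 Cells exposed 48 h to 2.5 or 5 μM, PBS-washed, fixed in 70% ethanol at 4 °C overnight, centrifuged, RNase treated 37 °C 30 min, then PI stained 30 min in dark; G1/S/G2 distribution by flow cytometry; means ± SD, n = 3.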

SMMC-7721 [6] = assay: Antimetastatic activity against human SMMC7721 cells assessed as reduction in cell invasion at 1 uM after 48 hrs using crystal violet staining by matrigel based fluorescence microscopic analysis relative to control; assay type: functional
Method in brief: (§2)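 Transwell invasion: filter (8 μm pore) coated with matrigel for 2 h at 37 °C; 2 × 10^4 cells seeded in serum-free RPMI on upper surface with test agent 48 h; 10% FBS medium in lower chamber. Non-invaded cells swabbed off; invaded cells crystal violet stained, counted in five random fields by fluorescence microscopy. Paclitaxel 100 nM positive control; means ± SD, n = 3.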

SMMC-7721 [7] = assay: Antimetastatic activity against human SMMC7721 cells assessed as reduction in cell invasion at 2 uM after 48 hrs using crystal violet staining by matrigel based fluorescence microscopic analysis relative to control; assay type: functional; method in brief: as §2
SMMC-7721 [8] = assay: Cytotoxicity against human SMMC7721 cells assessed as reduction in cell viability after 48 hrs by MTT assay; assay type: functional, cell-based; settings: SMMC-7721, 48 h
Method in brief: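 MTT viability: 5 × 10^4 cells/well seeded, cultured overnight, treated with graded concentrations 48 h; MTT (5 mg/mL stock) added 4 h, formazan dissolved in DMSO, absorbance read at 490 nm.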

SMMC-7721 [9] = assay: Induction of apoptosis in human SMMC7721 cells assessed as necrotic cells at 10 uM after 48 hrs by Annexin-V-FITC/propidium iodide staining based flow cytometric method (reference value: 0.82%); assay type: functional
SMMC-7721 [10] = assay: Induction of apoptosis in human SMMC7721 cells after 48 hrs by Annexin-V-FITC/propidium iodide staining based flow cytometric method; assay type: functional, cell-based
SMMC-7721 [11] = assay: Induction of apoptosis in human SMMC7721 cells assessed as live cells at 10 uM after 48 hrs by Annexin-V-FITC/propidium iodide staining based flow cytometric method (reference value: 95.75%); assay type: functional
SMMC-7721 [12] = assay: Antimetastatic activity against human SMMC7721 cells assessed as reduction in cell invasion at 0.5 uM after 48 hrs using crystal violet staining by matrigel based fluorescence microscopic analysis relative to control; assay type: functional; method in brief: as §2
SMMC-7721 [13] = assay: Induction of apoptosis in human SMMC7721 cells assessed as late apoptotic cells at 5 uM after 48 hrs by Annexin-V-FITC/propidium iodide staining based flow cytometric method (reference value: 1.17%); assay type: functional
SMMC-7721 [14] = assay: Induction of apoptosis in human SMMC7721 cells assessed as early apoptotic cells at 5 uM after 48 hrs by Annexin-V-FITC/propidium iodide staining based flow cytometric method (reference value: 2.27%); assay type: functional
SMMC-7721 [15] = assay: Induction of apoptosis in human SMMC7721 cells assessed as necrotic cells at 5 uM after 48 hrs by Annexin-V-FITC/propidium iodide staining based flow cytometric method (reference value: 0.82%); assay type: functional
SMMC-7721 [16] = assay: Down regulation of MAGP2 mRNA expression in human SMMC7721 cells at 8 uM by RT-qPCR analysis; assay type: functional, cell-based; method in brief: as §1
SMMC-7721 [17] = assay: Induction of apoptosis in human SMMC7721 cells assessed as early apoptotic cells at 2.5 uM after 48 hrs by Annexin-V-FITC/propidium iodide staining based flow cytometric method (reference value: 2.27%); assay type: functional
SMMC-7721 [18] = assay: Induction of apoptosis in human SMMC7721 cells assessed as live cells at 2.5 uM after 48 hrs by Annexin-V-FITC/propidium iodide staining based flow cytometric method (reference value: 95.75%); assay type: functional
SMMC-7721 [19] = assay: Induction of apoptosis in human SMMC7721 cells assessed as early apoptotic cells at 10 uM after 48 hrs by Annexin-V-FITC/propidium iodide staining based flow cytometric method (reference value: 2.27%); assay type: functional
SMMC-7721 [20] = assay: Down regulation of COX2 mRNA expression in human SMMC7721 cells at 8 uM by RT-qPCR analysis; assay type: functional, cell-based; method in brief: as §1
SMMC-7721 [21] = assay: Down regulation of NNMT mRNA expression in human SMMC7721 cells at 8 uM by RT-qPCR analysis; assay type: functional, cell-based; method in brief: as §1
SMMC-7721 [22] = assay: Down regulation of CEACAM7 mRNA expression in human SMMC7721 cells at 8 uM by RT-qPCR analysis; assay type: functional, cell-based; method in brief: as §1
SMMC-7721 [23] = assay: Upregulation of DLD mRNA expression in human SMMC7721 cells at 8 uM by RT-qPCR analysis; assay type: functional, cell-based; method in brief: as §1
SMMC-7721 [24] = assay: Down regulation of TSPAN8 mRNA expression in human SMMC7721 cells at 8 uM by RT-qPCR analysis; assay type: functional, cell-based; method in brief: as §1
SMMC-7721 [25] = assay: Induction of apoptosis in human SMMC7721 cells assessed as late apoptotic cells at 10 uM after 48 hrs by Annexin-V-FITC/propidium iodide staining based flow cytometric method (reference value: 1.17%); assay type: functional
SMMC-7721 [26] = assay: Induction of apoptosis in human SMMC7721 cells assessed as necrotic cells at 2.5 uM after 48 hrs by Annexin-V-FITC/propidium iodide staining based flow cytometric method (reference value: 0.82%); assay type: functional

O=C1C=CC(=C(c2ccc(O)cc2)c2c(-c3ccc(O)cc3)ccc(CO)c2C#Cc2ccc(OCc3ccc(-c4ccc(O)cc4)c(C(=C4C=CC(=O)C=C4)c4ccc(O)cc4)c3C#Cc3ccc(O)cc3)cc2)C=C1
Activity (SMMC-7721 [1]): 11.13% | Activity (SMMC-7721 [2]): 58.59% | Activity (SMMC-7721 [3]): Active | Activity (SMMC-7721 [4]): Active | Activity (SMMC-7721 [5]): Active | fold change (FC) (SMMC-7721 [6]): 0.42 | fold change (FC) (SMMC-7721 [7]): 0.39 | IC50 (SMMC-7721 [8]): 9 µM | Activity (SMMC-7721 [9]): 1.15% | Activity (SMMC-7721 [10]): Dose-dependent effect | Activity (SMMC-7721 [11]): 47.83% | fold change (FC) (SMMC-7721 [12]): 0.53 | Activity (SMMC-7721 [13]): 32.3% | Activity (SMMC-7721 [14]): 7.57% | Activity (SMMC-7721 [15]): 1.54% | Activity (SMMC-7721 [16]): Active | Activity (SMMC-7721 [17]): 5.4% | Activity (SMMC-7721 [18]): 82.58% | Activity (SMMC-7721 [19]): 21.22% | Activity (SMMC-7721 [20]): Active | Activity (SMMC-7721 [21]): Active | Activity (SMMC-7721 [22]): Active | Activity (SMMC-7721 [23]): Active | Activity (SMMC-7721 [24]): Active | Activity (SMMC-7721 [25]): 29.8% | Activity (SMMC-7721 [26]): 0.89%
